This note sets out measurements from ChEMBL document CHEMBL2417412, “Design, synthesis, and structure-activity relationships of dihydrofuran-2-one and dihydropyrrol-2-one derivatives as novel benzoxazin-3-one-based mineralocorticoid receptor antagonists” (Bioorg Med Chem, 2013).

The target of assay [1] is T1, Mineralocorticoid receptor (Homo sapiens, UniProt P08235).
T1 sequence (P08235 whole entry): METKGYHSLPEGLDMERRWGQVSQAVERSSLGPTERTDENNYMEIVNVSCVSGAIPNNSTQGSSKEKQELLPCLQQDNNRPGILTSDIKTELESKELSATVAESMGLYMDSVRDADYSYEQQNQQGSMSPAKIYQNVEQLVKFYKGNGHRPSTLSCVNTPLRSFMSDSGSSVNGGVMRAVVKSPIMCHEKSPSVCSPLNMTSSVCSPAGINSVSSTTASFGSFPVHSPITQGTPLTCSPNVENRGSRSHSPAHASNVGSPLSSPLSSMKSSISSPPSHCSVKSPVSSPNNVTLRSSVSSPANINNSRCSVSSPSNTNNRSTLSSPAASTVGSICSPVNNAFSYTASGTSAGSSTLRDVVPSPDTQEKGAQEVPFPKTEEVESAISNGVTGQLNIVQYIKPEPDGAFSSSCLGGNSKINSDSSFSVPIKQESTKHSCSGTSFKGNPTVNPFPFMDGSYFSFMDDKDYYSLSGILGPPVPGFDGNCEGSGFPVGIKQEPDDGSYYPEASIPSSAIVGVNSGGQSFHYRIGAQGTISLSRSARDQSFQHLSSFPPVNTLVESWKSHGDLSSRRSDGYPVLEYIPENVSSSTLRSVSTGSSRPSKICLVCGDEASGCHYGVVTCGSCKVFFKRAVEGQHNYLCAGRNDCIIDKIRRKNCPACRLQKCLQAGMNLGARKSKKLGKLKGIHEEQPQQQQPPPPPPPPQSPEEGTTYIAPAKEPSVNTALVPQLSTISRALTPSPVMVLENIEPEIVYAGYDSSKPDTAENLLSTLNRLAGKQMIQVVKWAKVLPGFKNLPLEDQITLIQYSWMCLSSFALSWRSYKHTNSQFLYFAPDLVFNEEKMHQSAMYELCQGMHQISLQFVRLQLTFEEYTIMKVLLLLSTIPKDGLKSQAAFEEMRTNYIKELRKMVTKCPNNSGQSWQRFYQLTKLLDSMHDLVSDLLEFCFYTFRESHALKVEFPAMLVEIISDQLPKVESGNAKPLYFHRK
The experiment in a line: Displacement of [3H]-Aldosterone from human MR expressed in 293 cells after 16 hrs by scintillation counting. In kind it is cell-based, HEK293. The method, boiled down:
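Cytosolic protein (0.75-1.5 mg/mL) from FreeStyle 293 cells transiently transfected with human MR was incubated for 16 h at 4 °C with 10 nM [3H]-aldosterone and serially diluted compound in TEGM buffer (Tris pH 7.2, EDTA, glycerol, DTT, molybdate, protease inhibitors). Free ligand was removed with dextran/gelatin-coated charcoal and the supernatant counted. Nonspecific binding used 100 µM cold aldosterone. Duplicates; IC50 from curve fit.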

In assay [2] the test system is HEK293. Description: Selectivity ratio of IC50 for human PR expressed in 293 cells to IC50 for human MR expressed in 293 cells. In kind it is cell-based.
For assay [3], the system named is HEK293. The experiment in a line: Selectivity ratio of IC50 for human GR expressed in 293 cells to IC50 for human MR expressed in 293 cells. In kind it is cell-based.
For assay [4], the system named is HEK293. Description: Selectivity ratio of IC50 for human AR expressed in 293 cells to IC50 for human MR expressed in 293 cells. In kind it is cell-based.
Assay [5] concerns the target T1, Mineralocorticoid receptor. Description: Antagonist activity at MR (unknown origin) expressed in COS1 cells after 1 day by luciferase reporter gene assay. In kind it is cell-based, COS-1. An outline of the steps: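 Human MR plasmid, MMTV-luciferase reporter and pRL-TK were lipofected into COS-1 cells, which were cultured for 1 day. Cells were then reseeded in low-glucose D-MEM with 0.1% BSA. Serial compound concentrations were added with 1 nM aldosterone (final) for 1 day at 37 °C in 5% CO2. Luciferase was read, and IC50 came from a sigmoidal fit.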
A general note: A reporter such as luciferase makes a cellular process visible.

Some results are limits rather than exact numbers.

`CC1NC(=O)C(c2ccc(F)cc2)=C1c1ccc2c(c1)NC(=O)CO2` (configuration not stated): the IC50 – broadly, the concentration that gives 50% inhibition – in assay [1] was 94 nM.

Regarding `CC1C(c2ccc3c(c2)NC(=O)CO3)=C(c2ccc(F)cc2)C(=O)N1C1CC1` (configuration not stated), the IC50 in assay [1] was found to be 68 nM.

`CCC1OC(=O)C(c2ccc(F)cc2)=C1c1ccc2c(c1)NC(=O)CO2` (configuration not stated) returned an IC50 in assay [1] of 1200 nM.

For `CC1C(c2ccc3c(c2)NC(=O)CO3)=C(c2ccc(F)cc2)C(=O)N1C` (configuration not stated), the IC50 in assay [1] worked out at 170 nM.

In assay [1], `Cc1cc(F)ccc1C1=C(c2ccc3c(c2)NC(=O)CO3)COC1=O` yielded an IC50 of 750 nM.

As for `CC1(F)OC(=O)C(c2ccc(F)cc2)=C1c1ccc2c(c1)NC(=O)CO2` (configuration not stated), the IC50 in assay [1] came out at 550 nM.

As for `CCN1C(=O)C(c2ccc(F)cc2)=C(c2ccc3c(c2)NC(=O)CO3)C1C` (configuration not stated), the IC50 in assay [1] was determined as 33 nM.

The compound `CC1NC(=O)C(c2ccc(F)cc2)=C1c1cc(Cl)c2c(c1)NC(=O)CO2` (configuration not stated) yielded an IC50 in assay [1] of 23 nM.

In the case of `O=C1COc2ccc(C3=C(c4ccc(F)cc4)C(=O)OC3)cc2N1`, the IC50 in assay [1] stood at 500 nM.

In the case of `Cc1cc(C2=C(c3ccc(F)cc3)C(=O)NC2C)cc2c1OCC(=O)N2` (configuration not stated), the Ratio IC50 in the assay on HEK293 [2] was above 200; in the assay with HEK293 [3], 100; in the assay on HEK293 [4], above 200. Besides, the values for the IC50 in assay [5] and in assay [1] were 83 nM and 43 nM, respectively.

Turning to `CC1C(c2ccc3c(c2)NC(=O)CO3)=C(c2ccc(F)cc2)C(=O)N1CCO` (configuration not stated), the IC50 in assay [1] was 1600 nM.

In assay [1], `CC1NC(=O)C(c2ccc(F)cc2)=C1c1cc(F)c2c(c1)NC(=O)CO2` (configuration not stated) returned an IC50 of 92 nM.

In the case of `CC1(C)OC(=O)C(c2ccc(F)cc2)=C1c1ccc2c(c1)NC(=O)CO2`, the half-maximal inhibitory concentration (IC50) in assay [1] stood at 1200 nM.
